Bioassay records from PubChem BioAssay.
In the library only some 5.7% were active in any assay of this set; here they are far more common.
CSC inhib: blocks cancer stem cells; cancer stem cell-like cells viability, luminescence; inhibition, % at 7.5 µM; 1.1% of 300,000 active; AID 2717; in the data active = inhibition above about 75%; inconclusive = no clear call, values can overlap the other calls; tested in HMLE shEcad cells
SKKanGAS inh: SKKanGAS growth inhibition. S. pyogenes SKKanGAS, kanamycin growth, BacTiter-Glo, 6 h. inhibition, % at 7.5 µM. 1.3% of 300,000 active. AID 1662;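 active = mean replicate score, as percent of positive control median, at least 50; inconclusive = mean below 50 but one replicate at or above 50; inactive = mean and every replicate below 50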;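 also: strain carries kanamycin resistance gene driven by streptokinase promoter and grows in 40 µg/ml kanamycin; loss of luminescence reflects streptokinase promoter inhibition or plain growth inhibition; 0% = median of DMSO wells and 100% = positive control at its reference dose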
Beta cell apopt: beta cell apoptosis inhibition. INS-1E cytokine-induced death, ATP luminescence, 48 h; percent of positive-control rescue, neutral wells zero. protection from apoptosis, % (test concentration not listed). 0.8% of 300,000 active;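 active = Every replicate reaches about 75%, or at least half do and their mean reaches it too, limit read from the data; inconclusive = At least half of replicates reach the limit but their mean does not; inactive = Under half of replicates reach the limit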;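 also: 0% = cytokine-treated negative control wells and 100% = positive control rescue; higher means more ATP so stronger rescue from cytokine killing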
T cruzi inh: T. cruzi replication inhibition; T. cruzi beta-gal in NIH3T3, luminescence, 90 h; inhibition, % (test concentration not listed); 1.4% of 300,000 active;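 active = mean inhibition across valid replicates above about 55%, limit read from the data; inconclusive = mean below that limit but half or more replicates reach it; inactive = mean below it, under half of replicates reach it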;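 also: signal also drops with host cell toxicity which is not excluded here; 0% = plate median of DMSO wells and 100% = zero luminescence signal; higher percent means less beta-gal luminescence so fewer parasites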
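assay system = mouse NIH/3T3 fibroblasts infected with β-gal-expressing T. cruzi Tulahuen C4 | input = 5,000 NIH/3T3 host cells per well | buffer or medium = DMEM plus 2% FBS | timing = 3 h host attachment, then at least 90 h co-culture | measured by = GalScreen luminescence, 60 min | evaluation = luminescence reflecting intracellular parasite burden, expressed as percent inhibition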
Mdm2 MdmX PPI: inhibitors of human Mdm2/MdmX interaction; AID 485346; 3% of 330,000 active; SaOS-2 split-luciferase Mdm2/MdmX complementation, luminescence; inhibition, % at 8 µM;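 active = inhibition of at least 50% at 8 µM in the primary screen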
Target sequence (O15151 whole entry, looked up): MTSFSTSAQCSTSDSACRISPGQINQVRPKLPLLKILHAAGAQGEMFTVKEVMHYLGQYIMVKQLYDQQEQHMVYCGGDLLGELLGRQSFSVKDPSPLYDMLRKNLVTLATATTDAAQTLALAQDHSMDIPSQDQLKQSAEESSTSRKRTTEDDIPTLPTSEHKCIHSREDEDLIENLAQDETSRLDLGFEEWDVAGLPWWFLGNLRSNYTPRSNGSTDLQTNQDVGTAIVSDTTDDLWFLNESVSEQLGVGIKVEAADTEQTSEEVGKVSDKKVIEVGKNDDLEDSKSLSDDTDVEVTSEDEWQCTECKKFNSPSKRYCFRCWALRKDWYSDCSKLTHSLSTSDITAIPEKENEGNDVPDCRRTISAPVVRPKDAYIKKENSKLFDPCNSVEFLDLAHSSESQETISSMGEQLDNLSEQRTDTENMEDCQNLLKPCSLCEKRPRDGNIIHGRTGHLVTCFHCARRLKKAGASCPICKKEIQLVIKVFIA
Target sequence (Q00987 whole entry, looked up): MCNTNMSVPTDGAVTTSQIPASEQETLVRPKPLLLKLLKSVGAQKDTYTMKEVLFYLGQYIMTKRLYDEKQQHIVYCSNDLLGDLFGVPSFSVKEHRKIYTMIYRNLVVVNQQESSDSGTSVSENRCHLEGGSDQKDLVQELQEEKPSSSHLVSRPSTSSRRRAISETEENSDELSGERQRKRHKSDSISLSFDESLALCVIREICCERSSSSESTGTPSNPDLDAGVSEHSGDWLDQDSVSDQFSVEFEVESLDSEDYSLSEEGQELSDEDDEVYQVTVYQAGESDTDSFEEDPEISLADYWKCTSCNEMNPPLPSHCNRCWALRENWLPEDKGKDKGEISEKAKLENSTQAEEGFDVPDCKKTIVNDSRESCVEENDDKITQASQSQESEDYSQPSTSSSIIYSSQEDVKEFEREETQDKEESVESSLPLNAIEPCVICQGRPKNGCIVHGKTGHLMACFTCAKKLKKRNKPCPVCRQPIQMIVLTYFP
Calb FLC: affects C. albicans growth with fluconazole; C. albicans CaCi-2 (fluconazole-resistant clinical isolate) + fluconazole, Alamar Blue growth, 48 h; growth inhibition, % (test concentration not listed); 0.57% of 300,000 active; AID 1979;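 active = growth inhibition above about 58% in most replicates, limit read from the data, passing the limit was not always enough; inconclusive = exactly half the replicates above a set limit; inactive = most replicates below a set limit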;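 also: all wells also contain fluconazole at 8 µg/ml as a sub-toxic cotreatment; 0% = median of DMSO wells and 100% = median of geldanamycin control wells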
Mdm2-MdmX conf: confirmation of human Mdm2/MdmX interaction inhibitors | shares compounds with Mdm2 MdmX PPI | Mdm2-MdmX binding, luminescent assay | inhibition, % at 8 µM | 55% of 10,000 active | AID 489028; in the data active = inhibition above about 40%
Full FLuc ctr: inhibits full-length luciferase, flagging false Mdm2/MdmX hits. shares compounds with Mdm2 MdmX PPI. SaOS-2 full-length luciferase counterscreen, luminescence. inhibition, % at 8 µM. 77% of 6,200 active. AID 504607;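 active = mean inhibition at 8 µM reaching about 37%, which flags the compound as non-specific, limit read from the data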;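 also: p53-null SaOS-2 cells with luciferase driven by a doxycycline-inducible promoter; compound on cells about two nights before reading with doxycycline added after day one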
* hit, by the source's call; ? = inconclusive; / = no result shown.

SMILES	CSC inhib	SKKanGAS inh	Beta cell apopt	T cruzi inh	Mdm2 MdmX PPI	Calb FLC	Mdm2-MdmX conf	Full FLuc ctr
COc1cccc(-c2cc(C(=O)Nc3cc(C)nn3-c3ccccc3)no2)c1	-5	-4	9	-6	65*	2	32	/
COc1ccc(N=C2S/C(=C\c3ccc(Cl)c([N+](=O)[O-])c3)C(=O)N2CCN(C)C)cc1	105*	14	0	65*	100*	-1	67*	14
CCOC(=O)C(=O)Nc1nc(-c2ccccc2)c(-c2ccccc2)o1	-14	0	3	8	-11	10	/	/
Oc1ccccc1N1CCN(c2ncnc3scc(-c4ccccc4)c23)CC1	26	13	5	0	59*	-2	30	/
CCOc1ccc(NS(=O)(=O)c2ccc(-c3cnc(C4CC4)o3)cc2)cc1	-13	17	-2	-1	57*	-5	57*	52*
N#CCCN1CCN(CCC#N)CC1	/	10	/	-3	7	-5	/	/
COc1cccc(C2C3=C(N=c4s/c(=C\c5ccccc5O)c(=O)n42)c2ccccc2CC3)c1OC (stereo not drawn)	-10	-4	7	-9	95*	-2	50*	53*
O=C(CSC(=S)N1CCCC1)N1CCN(S(=O)(=O)c2ccccc2F)CC1	-7	13	-2	-8	30	-2	/	/
O=C(CN1C(=O)NC2(CCc3ccccc32)C1=O)NCc1ccc(Cl)cc1 (stereo not drawn)	-7	/	3	/	27	/	/	/
C[C@@H]1CN([C@H](C)CO)C(=O)c2cc(NC(=O)Nc3ccc(C(F)(F)F)cc3)ccc2O[C@H]1CN(C)S(=O)(=O)c1ccccc1	60	/	40	/	74*	/	30	/
Cc1nn2c(N3CCOCC3)cc(C(C)(C)C)nc2c1-c1ccccc1	2	-1	-7	2	24	3	/	/
Cc1ccc(S(=O)(=O)NCC(=O)OCC(=O)N2CCN(C(=O)c3ccco3)CC2)cc1C	-8	25	1	8	14	-3	/	/
CC1CC(C)CN(C(=O)C2CCN(S(=O)(=O)c3ccc4c(c3)CC(C)N4C(=O)C3CC3)CC2)C1 (stereo not drawn)	-4	-5	0	9	29	3	/	/
COCCn1c(C)cc(/C=C(\C#N)C(=O)OC(C)C(=O)Nc2ccc(NC(C)=O)cc2)c1C (stereo not drawn)	-15	2	5	10	19	-1	/	/
CC(=O)NCc1ccc(S(=O)(=O)N2CCN(S(=O)(=O)c3ccc4ccccc4c3)CC2)cc1	/	/	/	/	63*	/	34	/
COc1cc2c(cc1OC)CN(c1nc(CN3CCOCC3)nc3sc4c(c13)CCC(C)C4)CC2 (stereo not drawn)	23	24	3	4	64*	21	28	74*
CCCCN(CC)CCCNC(=O)c1cn(CC)c2ccc(S(=O)(=O)N3CCc4ccccc4C3)cc2c1=O	-2	2	2	52	57*	5	22	/
COc1cccc(N=Nc2ccc(O)c3ncccc23)c1	123*	79*	104*	34	82*	101*	92*	21
CN(C)C1=NCCN1CCc1cccc(F)c1	-10	-2	-6	-13	1	-5	/	/
CCNc1nc(NCC)nc(N/N=C/c2ccc([N+](=O)[O-])o2)n1	-1	14	0	47	-8	44	/	/
CN(C)S(=O)(=O)Oc1cc(Cl)ccc1C(=O)Nc1ccc(F)cc1F	2	4	/	-13	5	-1	/	/
CCOC(=O)c1cc(-c2cc(OC)c(OC)c(OC)c2)nc2c1c(=O)[nH]c(=O)n2Cc1ccccc1	9	45	13	44	57*	-1	56*	86*
C#C[C@]1(O)CC[C@H]2[C@@H]3CCc4cc(OC)ccc4[C@H]3CC[C@@]21C	2	3	-1	10	2	4	/	/
C=CCn1c(SCC(=O)NCc2ccccc2)nnc1-c1ccccc1O	3	-9	0	0	-8	39	/	/
Oc1cccc(Nc2nc(O)c(/C=C3\C=Nc4ccccc43)s2)c1	54	/	9	/	-35	/	/	/
SMILES	CSC inhib	SKKanGAS inh	Beta cell apopt	T cruzi inh	Mdm2 MdmX PPI	Calb FLC	Mdm2-MdmX conf	Full FLuc ctr
O=C(Nc1ccc(Cl)c(S(=O)(=O)N2CCOCC2)c1)c1ccc(OCC2CCCO2)cc1 (stereo not drawn)	-1	-14	4	-27	75*	38	65*	60*
CCOc1ccc(Br)cc1C1C(C(=O)OC)=C(N)Oc2cc(N(C)C)ccc21 (stereo not drawn)	56	-4	2	69*	80*	-3	55*	55*
Cc1ccccc1C(=O)Nc1ccc(C(=O)NNC(=O)CCCOc2ccc(Cl)cc2Cl)cc1	-4	-8	-2	11	26	-16	/	/
COc1cc(F)ccc1S(=O)(=O)N1CCN(Cc2ccccc2)CC1	-18	-4	-5	10	17	4	/	/
Cc1ccc(/C=C2\SC(=S)N(CCCC(=O)Nc3ccc(O)cc3)C2=O)cc1	34	-4	-1	35	93*	0	89*	47*
O=C(N/N=C/c1cc(Br)c(O)c(Br)c1)C1CC1	-2	8	1	-2	28	5	/	/
O=C(CNC(=O)c1ccc(Br)o1)Nc1cccc(S(=O)(=O)N2CCCC2)c1	4	-10	2	2	5	/	/	/
Cc1nc(NCc2ccco2)c2c3c(sc2n1)CCC3	2	5	-20	-19	72*	10	33	/
COC(=O)c1cccc2c1-c1ccccc1/C2=N/O	-10	-14	-7	-20	84*	19	76*	37*
COc1cc(SC)ccc1C(=O)Nc1nc2ccccc2[nH]1	-5	107*	106*	-3	100*	-6	99*	2
CC(C)(C)c1ccc(C(=O)NCCCN2CCN(CCCNC(=O)c3ccc(C(C)(C)C)cc3)CC2)cc1	102*	8	/	26	95*	-2	95*	57*
Cc1cc(=O)c(C(=O)O)nn1-c1ccccc1F	-2	2	-10	7	19	4	/	/
COC(=O)c1ccccc1Nc1ccnc(Cl)n1	3	-1	-2	-7	14	12	/	/
COc1ccc(CNCCC(c2ccccc2)c2ccc(OC(C)C)cc2)cc1OC (stereo not drawn)	10	2	42	26	75*	18	26	/
COc1ccc(CC(=O)Nc2ccccc2C(=O)N2CCCC2)cc1	-8	-2	-13	0	-3	-2	/	/
COc1ccc(S(=O)(=O)N2CCCCC2)cc1NS(=O)(=O)c1ccc(CNC(C)=O)cc1	-2	/	-3	/	3	/	/	/
Cc1ccc(Sc2ccc(CO)cc2[N+](=O)[O-])cc1	43	-4	12	-4	12	14	/	/
